These results are taken from ChEMBL document CHEMBL1124627, “Long-acting dihydropyridine calcium antagonists. 3. Synthesis and structure-activity relationships for a series of 2-[(heterocyclylmethoxy)methyl] derivatives” (J Med Chem, 1989).

The structures appear in SMILES notation.

Series [1] has as its target Voltage-dependent L-type calcium channel subunit alpha-1C (Rattus norvegicus, UniProt P22002). Nature of the series: Selectivity for vascular (Ca pIC50) over cardiac (negative inotropy IC25) calcium channels. The format is functional.
The species entered for series [2] is Cavia porcellus. The experiment in a line: Negative logarithm of the molar concentration required to depress contraction in the Langendorff-perfused guinea pig heart by 25%. The format is functional.
Series [3] is filed under the species Rattus norvegicus. The experiment in a line: Negative logarithm of molar concentration required to block calcium-induced contraction of potassium depolarized rat aorta by 50%. In kind it is functional.
In series [4] the test system is Canis familiaris. Nature of the series: Coronary vasodilator activity in dogs, after administration of a dose of 150 micorg/kg intravenously. In kind it is functional, Canis lupus familiaris. In short, it runs like this:
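Anesthetized beagle dogs fitted with catheters for blood pressure, left ventricular pressure and intravenous dosing. Coronary blood flow was measured by hydrogen clearance with platinum electrodes in the coronary sinus and femoral artery, and cardiac output by thermodilution. Coronary vascular resistance was derived from these measurements. A single intravenous dose was given, and the CVR fall was followed over time to assess duration of action.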

Sequence of Voltage-dependent L-type calcium channel subunit alpha-1C (P22002 whole entry, the tested form may be a part): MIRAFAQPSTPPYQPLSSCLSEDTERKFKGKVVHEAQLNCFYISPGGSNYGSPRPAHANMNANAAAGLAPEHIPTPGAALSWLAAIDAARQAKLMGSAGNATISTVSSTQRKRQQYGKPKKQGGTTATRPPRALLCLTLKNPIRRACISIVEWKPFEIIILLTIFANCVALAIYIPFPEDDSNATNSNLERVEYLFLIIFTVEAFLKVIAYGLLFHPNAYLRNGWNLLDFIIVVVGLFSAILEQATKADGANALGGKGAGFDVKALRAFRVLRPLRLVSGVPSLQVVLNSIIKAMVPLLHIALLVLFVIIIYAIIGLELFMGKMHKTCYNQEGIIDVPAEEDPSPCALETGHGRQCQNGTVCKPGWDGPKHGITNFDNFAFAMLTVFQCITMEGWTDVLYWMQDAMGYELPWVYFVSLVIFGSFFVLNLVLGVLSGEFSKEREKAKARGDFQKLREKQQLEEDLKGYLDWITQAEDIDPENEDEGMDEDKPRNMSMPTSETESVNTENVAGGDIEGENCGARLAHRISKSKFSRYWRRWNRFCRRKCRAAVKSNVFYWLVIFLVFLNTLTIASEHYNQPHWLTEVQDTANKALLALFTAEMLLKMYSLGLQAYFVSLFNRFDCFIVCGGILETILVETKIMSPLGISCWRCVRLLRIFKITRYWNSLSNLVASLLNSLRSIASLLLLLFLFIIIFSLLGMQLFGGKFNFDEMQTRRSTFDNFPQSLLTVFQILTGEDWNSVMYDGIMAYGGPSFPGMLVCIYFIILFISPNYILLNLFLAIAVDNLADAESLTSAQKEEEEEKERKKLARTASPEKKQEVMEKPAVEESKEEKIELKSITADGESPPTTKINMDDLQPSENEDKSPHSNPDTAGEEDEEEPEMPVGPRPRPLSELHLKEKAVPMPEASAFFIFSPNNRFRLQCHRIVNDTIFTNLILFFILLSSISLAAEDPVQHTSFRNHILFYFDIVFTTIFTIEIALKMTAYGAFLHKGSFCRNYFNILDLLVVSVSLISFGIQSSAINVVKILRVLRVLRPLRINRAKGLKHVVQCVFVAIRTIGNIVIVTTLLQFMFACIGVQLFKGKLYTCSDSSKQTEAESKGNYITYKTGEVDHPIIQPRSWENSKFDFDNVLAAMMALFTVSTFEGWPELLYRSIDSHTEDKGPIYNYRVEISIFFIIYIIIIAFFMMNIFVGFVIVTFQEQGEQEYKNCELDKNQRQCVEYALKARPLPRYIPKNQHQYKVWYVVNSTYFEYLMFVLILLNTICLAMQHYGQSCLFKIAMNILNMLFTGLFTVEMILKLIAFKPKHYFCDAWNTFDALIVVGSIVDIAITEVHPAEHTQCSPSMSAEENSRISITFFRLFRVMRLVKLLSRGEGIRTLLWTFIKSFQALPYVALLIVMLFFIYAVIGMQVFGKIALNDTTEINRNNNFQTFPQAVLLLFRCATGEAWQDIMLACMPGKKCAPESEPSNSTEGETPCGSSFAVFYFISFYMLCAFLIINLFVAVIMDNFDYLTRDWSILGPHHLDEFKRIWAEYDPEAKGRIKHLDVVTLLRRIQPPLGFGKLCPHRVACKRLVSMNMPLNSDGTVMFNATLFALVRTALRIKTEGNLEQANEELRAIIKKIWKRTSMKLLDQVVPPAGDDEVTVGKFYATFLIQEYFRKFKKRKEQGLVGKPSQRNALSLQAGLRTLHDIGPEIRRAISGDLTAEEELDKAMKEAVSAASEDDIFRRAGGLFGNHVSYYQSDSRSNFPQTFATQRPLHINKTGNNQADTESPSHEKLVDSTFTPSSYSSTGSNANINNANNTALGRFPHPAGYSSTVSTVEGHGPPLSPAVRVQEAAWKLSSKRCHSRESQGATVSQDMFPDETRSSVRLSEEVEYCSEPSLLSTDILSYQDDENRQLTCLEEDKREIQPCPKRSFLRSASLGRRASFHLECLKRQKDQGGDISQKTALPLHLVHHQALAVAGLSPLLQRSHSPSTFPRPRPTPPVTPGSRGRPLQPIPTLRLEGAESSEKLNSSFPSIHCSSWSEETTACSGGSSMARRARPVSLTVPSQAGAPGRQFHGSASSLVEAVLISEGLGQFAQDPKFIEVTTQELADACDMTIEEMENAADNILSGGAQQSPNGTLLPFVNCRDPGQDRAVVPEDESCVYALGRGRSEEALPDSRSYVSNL

As for `CCO/C(O)=C1\C(COCc2cc(=O)n(CCO)c(N)n2)=NC(C)=C(C(=O)OC)C1c1cccc(Cl)c1Cl` (centres undefined), in series [1], the Selectivity index was 32. The pIC25 in series [2] is recorded as 7. Moreover, the half-inhibitory concentration (IC50) in series [3] is 3.16 nM.

`CCO/C(O)=C1\C(COCc2cc(O)nc(CN3CCOCC3)n2)=NC(C)=C(C(=O)OC)C1c1cccc(Cl)c1Cl` (centres undefined): the Selectivity index in series [1] was found to be 32. Besides, in series [2], the pIC25 is recorded as 6.9. Moreover, the IC50 in series [3] was 3.98 nM.

Regarding `COC(=O)C1=C(C)NC(C)=C(C(=O)OC)C1c1ccccc1[N+](=O)[O-]` [NIFEDIPINE], in series [1], the Selectivity index came to 8. For the same compound, in series [4], the Decrease turned out to be 77%. The pIC25 in series [2] is given as 7.5.
